Diaph act CS = counter-screen for diaphorase-based assays: diaphorase activators and chemical reducers | 0.005% of 190,000 active | activation factor at 20 µM | Diaphorase/resazurin coupled assay, resorufin fluorescence, 16 min; stronger effect = higher value; 1 = vehicle wells, 0 = NADH-free wells;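 active = diaphorase activity raised at least twofold by the compound at 20 µM; inactive = activation factor below 2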
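Assay system: bacterial diaphorase enzyme (C. kluyveri) / Input: enzyme 0.07 U/mL final / Medium: 50 mM HEPES pH 7.4 with 4.542 mM MgCl2, 0.005% Tween 20 / Doses: single compound dose of 20 µM, 1% DMSO final / Incubation: 16 min enzyme reaction, ambient temperature / Signal: fluorescence, excitation 544 nm and emission 590 nm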
PMI act satM6P = activators of human phosphomannose isomerase at near-saturating mannose 6-phosphate. coupled PMI enzyme assay, resazurin fluorescence, 20 min; stronger effect = higher value; 1 = untreated enzyme, 0 = substrate-free blank. activation factor at 20 µM. 0.34% of 190,000 active;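 active = activation factor of 2 or more at 20 µM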
Target sequence (P34949 whole entry, looked up): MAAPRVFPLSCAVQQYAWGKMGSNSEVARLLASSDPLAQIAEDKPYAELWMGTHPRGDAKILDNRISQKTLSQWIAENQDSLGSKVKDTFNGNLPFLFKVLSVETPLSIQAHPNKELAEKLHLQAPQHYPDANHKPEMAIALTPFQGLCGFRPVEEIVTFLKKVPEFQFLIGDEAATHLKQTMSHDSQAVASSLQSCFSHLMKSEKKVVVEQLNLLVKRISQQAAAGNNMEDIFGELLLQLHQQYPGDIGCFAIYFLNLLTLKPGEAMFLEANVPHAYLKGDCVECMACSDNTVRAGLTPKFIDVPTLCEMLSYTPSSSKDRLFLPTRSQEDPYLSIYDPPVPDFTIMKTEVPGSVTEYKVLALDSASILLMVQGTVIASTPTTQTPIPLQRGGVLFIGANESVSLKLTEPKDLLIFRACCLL
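Test system: human PMI in coupled enzyme assay; Input: PMI at 15 ng/mL final; Medium: HEPES buffer, pH 7.4; Schedule: 20 min incubation at room temperature; Technique: resorufin fluorescence at Ex 544/Em 590 nm; Compound: 20 µM single dose; Probe or stimulus: Near-saturating mannose-6-phosphate, 1.0 mM.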
Lmaj promast = inhibitors of Leishmania major promastigote growth. inhibition, % at 10 µM. 9% of 200,000 active. AID 1063. Leishmania major promastigotes, resazurin fluorescence viability; in the data active = inhibition above about 50%;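 also: promastigotes grown with compound for 44 hours at 28 °C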
PMI act = increases human mannose-6-phosphate isomerase activity. P34949. purified human PMI, coupled resazurin fluorescence, 20 min; stronger effect = higher value; 1 = vehicle control, 0 substrate-free wells. activation factor at 20 µM. 0.005% of 190,000 active;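 active = activation factor of 2 or more at 20 µM, relative to plate controls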
WT yeast gro inh = growth inhibition of WT yeast, mitochondrial fusion screen. mitochondrial fusion phenotypic screen, WT strain. inhibition, % at 10 µM. 2.1% of 190,000 active; in the data active = inhibition above about 58%; tested in S. cerevisiae
Active calls of the source: *. A selection: hits, their analogues and other compounds. The true share with any hit is near 10%.

How did CCN(c1ccc(NC(=O)CN2C(=O)NC3(CCOc4ccccc43)C2=O)cc1)C(C)C (stereo not given) do in these assays?
Diaph act CS: 0.7; PMI act satM6P: 0.8; Lmaj promast: -1; PMI act: 0.8; WT yeast gro inh: 2

How did Cc1ccc2c(c1)[nH]c1c(=O)n(CCN3CCCCC3)cnc12 do in these assays?
Diaph act CS: 1; PMI act satM6P: 1; Lmaj promast: 10; PMI act: 1; WT yeast gro inh: -13

What do the screens show for `CCOC(=O)c1c(NC(=O)CSc2nc3cc(Cl)ccc3c(=O)n2Cc2ccco2)sc(C(=O)N(C)C)c1C`?
Diaph act CS: 0.7; PMI act satM6P: 0.9; Lmaj promast: 78*; PMI act: 0.9; WT yeast gro inh: 7

How did c1ccc(Cn2nnnc2C(c2cccs2)N2CCCCCC2)cc1 (stereo not given) do in these assays?
Diaph act CS: 0.8; PMI act satM6P: 1; Lmaj promast: 13; PMI act: 1.1; WT yeast gro inh: 38

What do the screens show for `CCC(=O)Nc1ccc(-c2nnc(SCC(=O)NCC3CCCO3)n2C)cc1` (stereo not given)?
Diaph act CS: 0.9; PMI act satM6P: 0.9; Lmaj promast: -5; PMI act: 0.9; WT yeast gro inh: 4

Results for COc1ccc2oc(=N)c(C(=O)Nc3ccccc3)cc2c1 ?
Diaph act CS: 0.8; PMI act satM6P: 0.8; Lmaj promast: -1; PMI act: 1; WT yeast gro inh: -14

What do the screens show for `CN(C)c1ccc(N=Nc2ccccc2C(=O)OCC(=O)NCC2CCCCC2)cc1`?
Diaph act CS: 0.8; PMI act satM6P: 0.9; Lmaj promast: 97*; PMI act: 0.9; WT yeast gro inh: 64*

How did Cc1ccc(C(=O)N2CCN3C(=O)c4ccccc4C23c2ccc(Cl)cc2)cc1 (stereo not given) do in these assays?
Diaph act CS: 0.8; PMI act satM6P: 0.9; Lmaj promast: 94*; PMI act: 0.8; WT yeast gro inh: -18

What do the screens show for `Oc1ccc2ccccc2c1C=Nc1ccc(Cl)cn1`?
Diaph act CS: 0.4; PMI act satM6P: 0.2; Lmaj promast: -9; PMI act: 0.4; WT yeast gro inh: 1

What do the screens show for `C=CCc1ccc(OCC(O)CN2CCCCC2C)c(OC)c1` (stereo not given)?
Diaph act CS: 1.1; PMI act satM6P: 0.9; Lmaj promast: 93*; PMI act: 1

What do the screens show for `COc1ccc(C(=O)NC(=S)NCC2CCCO2)cc1` (stereo not given)?
Diaph act CS: 0.8; PMI act satM6P: 1.1; Lmaj promast: 2; PMI act: 1; WT yeast gro inh: -3

Results for O=C(NCCSCc1ccco1)c1ccc(CN2CCOCC2)cc1 ?
Diaph act CS: 1; PMI act satM6P: 1.1; Lmaj promast: 3; PMI act: 1.1; WT yeast gro inh: 12

What do the screens show for `COc1cc(OC)cc(C(=O)N2CCC(C(=O)Nc3ccc4c(c3)OCCO4)CC2)c1`?
Diaph act CS: 0.9; PMI act satM6P: 1.1; Lmaj promast: 3; PMI act: 1.1; WT yeast gro inh: -10

Results for Cc1cccc(-c2nc(NCCCN3CCOCC3)c3ccccc3n2)c1 ?
Diaph act CS: 1.2; PMI act satM6P: 1; Lmaj promast: 100*; PMI act: 1; WT yeast gro inh: 42

How did CCN1C(=O)/C(=C/C=C2/CCCN2C)OC1=S do in these assays?
Diaph act CS: 0.7; PMI act satM6P: 0.5; Lmaj promast: -5; PMI act: 0.7; WT yeast gro inh: -5

What do the screens show for `COc1ccc(/C=C(/C(=O)c2ccc(Cl)cc2Cl)n2cncn2)cc1`?
Diaph act CS: 0.9; PMI act satM6P: 1.1; Lmaj promast: 23; PMI act: 1.1; WT yeast gro inh: 39

How did CC(C)N1C(=O)/C(=C\c2nc3ccccc3c(=O)n2-c2ccccc2)c2ccccc21 do in these assays?
Diaph act CS: 0.6; PMI act satM6P: 0.9; Lmaj promast: 99*; PMI act: 0.9; WT yeast gro inh: 84*

Results for COc1cc(/C=C2/C(=O)N(c3ccccc3)N=C2C)ccc1OS(=O)(=O)c1ccccc1 ?
Diaph act CS: 0.6; PMI act satM6P: 0.7; Lmaj promast: 87*; PMI act: 0.9; WT yeast gro inh: 0

Results for CCC1=Nc2cc(C(=O)NCc3ccco3)ccc2Sc2ccc(C)cc21 ?
Diaph act CS: 0.8; PMI act satM6P: 0.8; Lmaj promast: 67*; PMI act: 0.8; WT yeast gro inh: 23

What do the screens show for `NNC(=O)c1cccc(COc2ccc3c(c2)CCC3)c1`?
Diaph act CS: 0.9; PMI act satM6P: 1; Lmaj promast: 1; PMI act: 1; WT yeast gro inh: 81*

Assay outcomes: PubChem, several laboratories
